This passage reports fluorescence artifact activation results from PubChem BioAssay AID504382 (The Scripps Research Institute Molecular Screening Center, 2011).

SMILES strings stand for the structures. Among all 2,500 compounds or so, about 460 (18%) were called active.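 The calls were made as follows: active = mean activation above a cutoff of low control average plus 3 SD from the earlier screen (cut at about 12% in these data); inactive = the rest.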 A selection follows.

The experiment can be described thus: IANBD-channel fluorescence artefacts in buffer – biochemical, artefact control for cardiac RTF calcium sensitizer project, confirmation (AID 504382). The following applies: IANBD fluorescence interference counterscreen, EC20 Ca2+, at 7.2 µM, stronger effect = higher value, scaled: EC20 calcium 0, EC100 calcium 100. A digest of the protocol: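 Also added: EC20 calcium, 0.472 mM; dosing: single nominal 7.2 µM compound dose, 0.7% DMSO final; timing: 15 min, 25 °C; detection: fluorescence intensity, excitation 480 nm, emission 540 nm; replicates: each compound tested in triplicate wells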
A general note: Counterscreens check selectivity or assay interference.
Consider `CCN1CCN(Cc2c(O)ccc3c2O/C(=C\c2ccc(C)cc2)C3=O)CC1`, for which the fluorescence artifact activation was 0.17% (inactive).

Turning to `O=C(Nc1ccc(S(=O)(=O)Nc2ncccn2)cc1)C1CC(=O)N(c2ccccc2)C1` (stereo unspecified), the fluorescence artifact activation is -0.09% (inactive).

Turning to `COc1ccc(C(=O)c2ccsc2N)cc1`, the fluorescence artifact activation is 3.39% (inactive).

Turning to `COc1cc(/C=C2\CCC(C)C3=C(c4cc(OC)c(OC)c(OC)c4)C(C#N)=C(N)OC32)cc(OC)c1OC` (stereo unspecified), the fluorescence artifact activation was 14.5% (active).

Take `CC(C)CCNC(=O)c1ccc2c(SCC(=O)O)c3c(nc2c1)CCC3`: the fluorescence artifact activation was 12.9% (active).

`CCOC(=O)C(C(=O)Nc1cccc(C)n1)C1CCCCC1` (stereo unspecified): the fluorescence artifact activation is -0.06% (inactive).

Consider `CN1CCS/C1=C\C=C1/SC(=S)N(CC(=O)O)C1=O`, for which the fluorescence artifact activation is -0.02% (inactive).

Consider `Cc1c(CN2CCCC(C)C2)c(O)n(CCO)c(=O)c1C#N` (stereo unspecified), for which the fluorescence artifact activation is 1.74% (inactive).

For the molecule `O=C(OCCN1C(=O)c2cccc3c(N4CCOCC4)ccc(c23)C1=O)c1ccc(Cl)cc1`, the fluorescence artifact activation was 1.59% (inactive).

For the molecule `CN(C)/C=C/C(=O)c1ccc(Br)s1`, the fluorescence artifact activation was 0.3% (inactive).

On to `CC(C)CNC(=S)NC(=O)c1ccccc1Cl`, for which the fluorescence artifact activation was 32.2% (active).

Turning to `CC(=O)Nc1sc(/C(C#N)=C\c2cccc(Cl)c2)nc1-c1ccc(C)cc1`, the fluorescence artifact activation was 16.5% (active).

Regarding `NC(N)=NCc1cccc(I)c1`, the fluorescence artifact activation is 0.57% (inactive).

`CN1CC=C2C(C#N)=C(N)C(C#N)(C#N)C(c3ccsc3)C2C1` (stereo unspecified): the fluorescence artifact activation is 0.22% (inactive).

With `COc1cc2c3nnc(-c4ccc(F)cc4)c-3cn(Cc3cccc(C)c3)c2cc1OC`, the fluorescence artifact activation was 0.48% (inactive).

On to `O=C(NCc1ccco1)C1CC(c2c(Cl)cccc2Cl)=NO1` (stereo unspecified), for which the fluorescence artifact activation was -0.09% (inactive).

Turning to `N#C/C(=C\C=C\c1ccccc1)c1nc(-c2ccc3c(c2)OCO3)cs1`, the fluorescence artifact activation is 0.13% (inactive).

For `Cn1cccc1/C=C1\SC(=S)N(NC(=O)c2ccccc2)C1=O`, the fluorescence artifact activation was 18.2% (active).

In the case of `Cn1c(NC(=O)C[n+]2cc(-c3ccc(Cl)cc3)n3c2CCC3)cc(=O)n(C)c1=O`, the fluorescence artifact activation was 1.86% (inactive).

`CCOC(=O)Cn1c(=NC(=O)c2cc(-c3cccs3)nc3ccccc23)sc2cc(S(N)(=O)=O)ccc21`: the fluorescence artifact activation is -0.11% (inactive).

For `Cc1ccc(Cn2cc(CCC(=O)O)c3ccccc32)cc1`, the fluorescence artifact activation is 2.34% (inactive).

Turning to `O=C(C[n+]1cccc2ccccc21)c1ccccc1`, the fluorescence artifact activation is 0.14% (inactive).

Regarding `Cc1ccccc1S(=O)(=O)Cc1ccc(C(=O)NCCN(C)Cc2ccccc2)o1`, the fluorescence artifact activation is 11% (inactive).

For `CCN1/C(=C/c2ccc3cc(C)ccc3[n+]2CC)Sc2ccc3sccc3c21`, the fluorescence artifact activation was 0.99% (inactive).

Regarding `CC1=Nc2ccccc2/C1=C\c1nc(-c2ccc(C(F)(F)F)cc2)oc1O`, the fluorescence artifact activation is -0.02% (inactive).

Consider `CCN(CC)S(=O)(=O)c1ccc2[nH]cc(C(=O)NCCN3CCCCCC3)c(=O)c2c1`, for which the fluorescence artifact activation is 14.6% (active).

`CC(O)c1cccc(N=Cc2ccc3ccccc3c2O)c1` (stereo unspecified): the fluorescence artifact activation is 6.46% (inactive).

`COc1ccc(N=C2NC(=O)S/C2=C\c2ccc(N(C)C)cc2)cc1`: the fluorescence artifact activation is 9.11% (inactive).

`O=C([O-])c1ccccc1-[n+]1c(-c2ccccc2)cc(-c2ccccc2)cc1-c1ccccc1`: the fluorescence artifact activation was 0% (inactive).

In the case of `Cc1ccc(NC(=O)c2cc(C(=O)c3cc(Cl)ccc3O)cn(-c3ccc(C)cc3)c2=O)cc1`, the fluorescence artifact activation was 3.68% (inactive).

For `CC(=O)c1ccc(C(=O)Nc2sc3c(c2C(N)=O)CCN(Cc2ccccc2)C3)cc1`, the fluorescence artifact activation was -0.06% (inactive).

Regarding `Cc1c2ccccc2nc2c(F)c(NCCO)c(F)c(F)c12`, the fluorescence artifact activation is 42.9% (active).

In the case of `COc1cc(NC(=O)CSc2ccccc2)c(C(=O)O)cc1OC`, the fluorescence artifact activation was 3.35% (inactive).

Consider `Cc1ccccc1C(=O)c1cccn1CC(=O)NCCCN1CC(C)CC(C)C1` (stereo unspecified), for which the fluorescence artifact activation was 0.1% (inactive).

For the molecule `Cc1ccc(C)c(N2CCN(C(=O)CN3C(=S)NC(C)(C)CC3C)CC2)c1` (stereo unspecified), the fluorescence artifact activation is 8.59% (inactive).

With `C[C@H]1CCC(=O)N([C@H](CSc2ccc(Br)cc2)Cc2ccccc2)CC1`, the fluorescence artifact activation is 0.11% (inactive).

In the case of `CCN1CC=C2C(C#N)=C(N)C(C#N)(C#N)[C@H](c3cccc(OC)c3OC)[C@H]2C1`, the fluorescence artifact activation is 0.43% (inactive).

As for `O=C(CC1C(=O)N(c2ccc(Cl)cc2)C(=S)N1CCc1ccncc1)Nc1ccc(F)cc1` (stereo unspecified), the fluorescence artifact activation was -0.02% (inactive).

Consider `COc1cc(/C=C2/SC(=S)N(CCC(=O)Nc3ccccc3)C2=O)cc(OC)c1OC`, for which the fluorescence artifact activation is 0.06% (inactive).

Consider `O=C(O)c1ccccc1/C=N/NC(=S)NC1CCCCC1`, for which the fluorescence artifact activation was 0.11% (inactive).

As for `O=C1CCC[C@@H]2C[C@@]3(C[C@@H]4CCN1[C@H]24)Nc1cc([N+](=O)[O-])ccc1NC3=NC1CCCCC1`, the fluorescence artifact activation was 10.3% (inactive).

`CCOC(=O)C1=C(C)NC(C)=C(C(=O)OCC)C1c1ccco1`: the fluorescence artifact activation was 0.15% (inactive).

For `Cn1nnc(NC(=S)NC(=O)/C=C/c2ccco2)n1`, the fluorescence artifact activation was 0.78% (inactive).

`CC(=O)c1cc(NC(=O)c2ccc(C)cc2)c(=O)oc1/C=C/N(C)C`: the fluorescence artifact activation was 15.6% (active).

As to `C#CCSc1nc2[nH]ncc2c(=O)[nH]1`, the fluorescence artifact activation is 0.09% (inactive).

Turning to `CCn1c(SCC(=O)c2ccc(Cl)cc2)nnc1C(C)C`, the fluorescence artifact activation is 2.06% (inactive).

For the molecule `O=C(Cc1ccc(Cl)cc1)NNS(=O)(=O)c1ccc([N+](=O)[O-])cc1`, the fluorescence artifact activation was 83% (active).

Take `O=C1N(c2ccc(Cl)cc2)C(c2ccccc2)N2CCCN12` (stereo unspecified): the fluorescence artifact activation is -0.06% (inactive).

Take `CC[n+]1c(/C=C/C=C/N(C(C)=O)c2ccccc2)sc2ccccc21`: the fluorescence artifact activation was 49.8% (active).

With `CCOc1cc2c(cc1/C=C/c1noc(C)c1[N+](=O)[O-])OC(C)C2` (stereo unspecified), the fluorescence artifact activation was 145% (active).

For the molecule `Nc1c(C(=O)C2CC2)sc2nc(-c3cccs3)cc(C(F)(F)F)c12`, the fluorescence artifact activation is 3.83% (inactive).

As to `CCOC(=O)[C@H]1[C@H]2COc3ccccc3[C@@H]2N2C(=O)CN(Cc3ccc(C)cc3)C(=O)[C@@]12C`, the fluorescence artifact activation was 0.38% (inactive).

In the case of `CCNC(=S)NNC(=O)CCn1cc(C)cn1`, the fluorescence artifact activation was -0.01% (inactive).

For the molecule `O=C(NC1CCCCC1)c1cccc2c1C(=O)c1ccc(N3CCCC3)cc1S2(=O)=O`, the fluorescence artifact activation is 23.8% (active).

As for `C[C@H](CO)NC(=O)[C@@H]1C[C@H]1[C@@H](NP(=O)(c1ccccc1)c1ccccc1)c1ccccc1`, the fluorescence artifact activation was 0.29% (inactive).

For `Cc1c(C)c2c(OCC(=O)N3CCC(O)CC3)cc3c(c2oc1=O)CCC(C)(C)O3`, the fluorescence artifact activation is -0.07% (inactive).

`COC(=O)C1(C)NC(c2ccc(C)cc2)C2C(=O)N(c3ccc(F)cc3)C(=O)C21` (stereo unspecified): the fluorescence artifact activation was 3.94% (inactive).

Regarding `CCN(CC)c1ccc(/C=C/C(=O)C2C(=O)C=C(C)OC2=O)cc1` (stereo unspecified), the fluorescence artifact activation was 0.16% (inactive).

Take `O=C(NCC1CC1)c1cccc2c1C(=O)c1ccc(N3CCCC3)cc1S2(=O)=O`: the fluorescence artifact activation was 69.4% (active).

Regarding `CCOC(=O)C1(CCc2ccccc2)CCN(C(=O)c2occc2C)CC1`, the fluorescence artifact activation is 3.37% (inactive).

For the molecule `Cn1cccc1Cc1nnc(SCC(=O)Nc2ccc(F)cc2F)n1-c1ccc(F)cc1`, the fluorescence artifact activation is 1.86% (inactive).

Turning to `Cc1ccc2c(C(=O)CN3CCC(C(N)=O)CC3)c(C)[nH]c2c1`, the fluorescence artifact activation is 9.54% (inactive).

On to `CN1CCCC(OC(=O)c2ccccc2Br)C1` (stereo unspecified), for which the fluorescence artifact activation was 20.7% (active).

As to `CCc1ccc(C(C)NC(=O)c2ncn[nH]2)cc1` (stereo unspecified), the fluorescence artifact activation is 2.22% (inactive).

Take `CC(=O)c1cc(NC(=O)c2ccc(Cl)cc2)c(=O)oc1/C=C/N(C)C`: the fluorescence artifact activation is 0.02% (inactive).

`CC(=O)Nc1cccc(NC(=O)CSc2nnc(Cc3cccn3C)n2CCc2ccccc2)c1`: the fluorescence artifact activation was 2.41% (inactive).

For the molecule `CCOC(=O)N1CCC(NC(=O)c2cccs2)CC1`, the fluorescence artifact activation is -0.01% (inactive).

Take `N#CC1=C(N)SC(N)=C(C#N)C1c1cccc(O)c1`: the fluorescence artifact activation was 0.07% (inactive).

For the molecule `CC1=CC2=NC(=O)/C(=C\c3ccc(-c4cccc(Cl)c4)o3)C(=N)N2O1`, the fluorescence artifact activation was 7.64% (inactive).

Take `Nc1c(S(=O)(=O)c2ccccc2)c2nc3ccccc3nc2n1/N=C/c1ccco1`: the fluorescence artifact activation was -0.02% (inactive).

Consider `CN(C)NC(=S)Nc1ccc(S(=O)(=O)N2CCCCC2)cc1`, for which the fluorescence artifact activation is 2.09% (inactive).

On to `Nc1ccc2nc3c(=O)[nH]c(=S)[nH]c3nc2c1`, for which the fluorescence artifact activation was 6.07% (inactive).

Turning to `Cc1cc(N/C=C\c2nnnn2-c2ccc(F)cc2)no1`, the fluorescence artifact activation is 233% (active).

`COc1ccc(/C=C2\Oc3cc(OCC(=O)N4CCC(C(=O)O)CC4)ccc3C2=O)c(OC)c1`: the fluorescence artifact activation is 84% (active).

Consider `CCOC(=O)c1c(-c2ccccc2)csc1NC(=O)/C(C#N)=C\c1ccc(O)c(OC)c1`, for which the fluorescence artifact activation was 0.5% (inactive).

Turning to `CN(C)C(=O)CN1C(=O)C2CCCCN2C(=O)c2ccccc21` (stereo unspecified), the fluorescence artifact activation was 0.04% (inactive).

Take `CCn1c(O)c(/C=N/N=C/c2ccccc2)c2ccc(C3=NNC(=O)CC3)cc21`: the fluorescence artifact activation is 0.02% (inactive).

With `COc1ccc(S(=O)(=O)N2CN(Cc3ccco3)c3nc4ccccc4nc32)cc1`, the fluorescence artifact activation is 37.3% (active).

`Cc1ccc(Cl)c2c(N=Nc3ccccc3)c(O)[nH]c12`: the fluorescence artifact activation was 0.17% (inactive).

Take `COc1cc(OC)c(OC)cc1/C=C1\Oc2cc(OCC(=O)N3Cc4ccccc4C[C@H]3C(=O)O)ccc2C1=O`: the fluorescence artifact activation is -0.01% (inactive).

`O=C(C1=C(O)C(=O)N(CCN2CCOCC2)C1c1ccc([N+](=O)[O-])cc1)c1cccs1` (stereo unspecified): the fluorescence artifact activation is 10.2% (inactive).

In the case of `CCN(CC)c1ccc(/C=C2\C(=O)c3ccc(C(=O)O)cc3C2=O)cc1`, the fluorescence artifact activation is 8.82% (inactive).

Take `CC1CCN(S(=O)(=O)c2ccc(N=NC3=C(O)CC(C)(C)CC3=O)cc2)CC1`: the fluorescence artifact activation was 1.03% (inactive).

On to `COc1cc(CCCN2C(=S)NC[C@@H]2CC2CCCCC2)cc(OC)c1OC`, for which the fluorescence artifact activation was 7.7% (inactive).

Consider `CN1CCN(c2nc3c(c(=O)n(C)c(=O)n3C)n2Cc2ccccc2F)CC1`, for which the fluorescence artifact activation was 0.14% (inactive).

With `O=C(/C=C/c1ccccc1)N/C(=C/c1ccccc1)C(=O)NCCCO`, the fluorescence artifact activation was 0.08% (inactive).

With `COC1=C/C(=C/c2c(N)n3c(nc2=O)sc2cc(S(C)(=O)=O)ccc23)C=CC1=O`, the fluorescence artifact activation was 0.11% (inactive).

As to `COC(=O)c1cc(NC(=O)c2ccccc2)c(=O)oc1C/C=N\OCc1ccc(Cl)cc1Cl`, the fluorescence artifact activation was 0.01% (inactive).

In the case of `CC(=O)Nc1cc(C(=O)NCc2ccco2)ccc1Sc1ccc(F)cc1`, the fluorescence artifact activation was 18.1% (active).

For `O=C(NCCN1CCOCC1)c1ccccc1N1C(=O)[C@@H]2Cc3c([nH]c4ccccc34)C(c3ccc(F)cc3)N2C1=O` (stereo partly specified), the fluorescence artifact activation was 0.13% (inactive).

`O=C1CCc2cc(S(=O)(=O)NC3CCCCC3)ccc2N1`: the fluorescence artifact activation was -0.07% (inactive).

For the molecule `CCN(CC)c1ccc(/C=C(/C#N)c2nc3ccccc3[nH]2)c(OC(C)C)c1`, the fluorescence artifact activation was 41.8% (active).

Take `Cn1cccc1/C=C1\SC(=S)N(CC(=O)O)C1=O`: the fluorescence artifact activation is 3.44% (inactive).

`C/C(=N\Nc1ccc([N+](=O)[O-])cc1[N+](=O)[O-])c1cccnc1`: the fluorescence artifact activation was 0.07% (inactive).

Regarding `Cc1ccccc1NS(=O)(=O)c1ccc(OCC(=O)N2CCCCC2)cc1`, the fluorescence artifact activation was -0.04% (inactive).

For `COc1cc(/C=C(\C#N)c2nc3ccccc3[nH]2)cc(OC)c1O`, the fluorescence artifact activation is 6.16% (inactive).
